In brackets after ≈: the same amount, converted by molar mass.
How the values were obtained:
Pseudomonas aeruginosa [1] = experiment: Antimicrobial activity against Pseudomonas aeruginosa YYI65 (deltamexB) incubated at 35 degC for 20 hrs by microdilution broth method; assay type: functional; details: YYI65, 20 h
How it was run: (§1)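 Broth microdilution per NCCLS in cation-adjusted Mueller-Hinton broth. Each compound serially diluted two-fold, and each […] inoculated at 5×10^4 CFU per 0.1 mL well. Plates incubated 35 °C for 20 h, then MIC scored.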

[2] = target: T1, Phospho-N-acetylmuramoyl-pentapeptide-transferase (Staphylococcus aureus, UniProt P0C1R8); experiment: Inhibition of Staphylococcus aureus MraY using UDP-MurNAc-dansylpentapeptide substrate assessed as formation of dansylated lipid I incubated for 3 to 4 hrs by fluorometric assay
T1 sequence (P0C1R8 whole entry): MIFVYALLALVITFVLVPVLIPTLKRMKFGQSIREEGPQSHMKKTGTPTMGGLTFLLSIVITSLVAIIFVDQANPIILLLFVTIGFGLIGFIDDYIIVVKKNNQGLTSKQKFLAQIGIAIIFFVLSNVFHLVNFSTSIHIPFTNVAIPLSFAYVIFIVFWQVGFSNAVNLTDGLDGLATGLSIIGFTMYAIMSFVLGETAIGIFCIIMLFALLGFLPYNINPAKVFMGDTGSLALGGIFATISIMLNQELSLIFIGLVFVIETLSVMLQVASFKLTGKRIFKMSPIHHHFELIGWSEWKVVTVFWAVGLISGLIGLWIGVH
How it was run: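 Purified S. aureus MraY with UDP-MurNAc-dansylpentapeptide as substrate. Dansylated lipid I formation followed as fluorescence enhancement at ex 355 nm / em 535 nm. IC50 reported.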

Pseudomonas aeruginosa [3] = experiment: Antimicrobial activity against Pseudomonas aeruginosa PAO1 incubated at 35 degC for 20 hrs by microdilution broth method; assay type: functional; details: PAO1, 20 h; how it was run: as §1
Pseudomonas aeruginosa [4] = experiment: Antimicrobial activity against Pseudomonas aeruginosa SR 27156 incubated at 35 degC for 20 hrs by microdilution broth method; assay type: functional; details: SR 27156, 20 h; how it was run: as §1
Pseudomonas aeruginosa [5] = experiment: Antimicrobial activity against Pseudomonas aeruginosa ATCC 25619 incubated at 35 degC for 20 hrs by microdilution broth method; assay type: functional; details: ATCC 25619, 20 h; how it was run: as §1

SMILES	MIC (Pseudomonas aeruginosa [1]) [µg/mL]	IC50 [2] [nM]	MIC (Pseudomonas aeruginosa [3]) [µg/mL]	MIC (Pseudomonas aeruginosa [4]) [µg/mL]	MIC (Pseudomonas aeruginosa [5]) [µg/mL]
C[C@H](N)C(=O)N(C)[C@@H](C)[C@H](NC(=O)[C@H](C)NC(=O)N[C@@H](Cc1c[nH]c2ccccc12)C(=O)O)C(=O)N/C=C1\O[C@@H](n2ccc(=O)[nH]c2=O)[C@H](O)[C@@H]1O	8 (≈ 11 µM)	42	32 (≈ 44 µM)	16 (≈ 22 µM)	16 (≈ 22 µM)
C[C@H](NC(=O)N[C@@H](Cc1c[nH]c2ccccc12)C(=O)O)C(=O)N[C@H](C(=O)N/C=C1\O[C@@H](n2ccc(=O)[nH]c2=O)[C@H](O)[C@@H]1O)[C@H](C)N(C)C(=O)[C@H](Cc1cccc(O)c1)NC(=O)CN	16 (≈ 18.2 µM)	22	> 32	16 (≈ 18.2 µM)	32 (≈ 36.5 µM)
C[C@H](NC(=O)N[C@@H](Cc1c[nH]c2ccccc12)C(=O)O)C(=O)N[C@H](C(=O)N/C=C1\O[C@@H](n2ccc(=O)[nH]c2=O)[C@H](O)[C@@H]1O)[C@H](C)N(C)C(=O)CN	> 32	65	> 32	> 32	> 32
C[C@H](NC(=O)N[C@@H](Cc1c[nH]c2ccccc12)C(=O)O)C(=O)N[C@@H](C(=O)N/C=C1\O[C@@H](n2ccc(=O)[nH]c2=O)[C@H](O)[C@@H]1O)[C@H](C)N(C)C(=O)[C@@H](Cc1cccc(O)c1)NC(=O)CN	> 32	8900	> 32	> 32	> 32
C[C@H](N)C(=O)N(C)[C@@H](C)[C@H](NC(=O)[C@H](C)NC(=O)N[C@@H](Cc1c[nH]c2ccccc12)C(=O)O)C(=O)N/C=C1/C[C@@H](O)[C@H](n2ccc(=O)[nH]c2=O)O1 [PACIDAMYCIN D]	16 (≈ 22.5 µM)	22	64 (≈ 89.9 µM)	16 (≈ 22.5 µM)	16 (≈ 22.5 µM)

Second part, the molecule after the results:

MIC (Pseudomonas aeruginosa [1]) [µg/mL]	IC50 [2] [nM]	MIC (Pseudomonas aeruginosa [3]) [µg/mL]	MIC (Pseudomonas aeruginosa [4]) [µg/mL]	MIC (Pseudomonas aeruginosa [5]) [µg/mL]	SMILES
> 32	4000	> 32	> 32	> 32	C[C@H](N)C(=O)N(C)[C@@H](C)[C@@H](NC(=O)[C@H](C)NC(=O)N[C@@H](Cc1c[nH]c2ccccc12)C(=O)O)C(=O)N/C=C1\O[C@@H](n2ccc(=O)[nH]c2=O)[C@H](O)[C@@H]1O
> 32	4000	> 32	> 32	> 32	C[C@H](NC(=O)N[C@@H](Cc1c[nH]c2ccccc12)C(=O)O)C(=O)N[C@H](C(=O)N/C=C1\O[C@@H](n2ccc(=O)[nH]c2=O)[C@H](O)[C@@H]1O)[C@H](C)N(C)C(=O)[C@H](Cc1ccc(O)cc1)NC(=O)CN
> 32	650	> 32	> 32	> 32	C[C@H](NC(=O)N[C@@H](Cc1c[nH]c2ccccc12)C(=O)O)C(=O)N[C@@H](C(=O)N/C=C1\O[C@@H](n2ccc(=O)[nH]c2=O)[C@H](O)[C@@H]1O)[C@H](C)N(C)C(=O)[C@H](Cc1cccc(O)c1)NC(=O)CN

Reference: ChEMBL document CHEMBL2046349, “Synthesis of pacidamycin analogues via an Ugi-multicomponent reaction” (Bioorg Med Chem Lett, 2012)
